From ChEMBL document CHEMBL1134532, “Reversible carnitine palmitoyltransferase inhibitors with broad chemical diversity as potential antidiabetic agents” (J Med Chem, 2001)

Experiments:
[1] = biological target: T1, Carnitine O-palmitoyltransferase 1, liver isoform (Rattus norvegicus, UniProt P32198); experiment: Inhibition of rat liver mitochondrial carnitine palmitoyltransferase 1 using [14C]palmitoyl-CoA radioligand
T1 sequence (P32198 whole entry): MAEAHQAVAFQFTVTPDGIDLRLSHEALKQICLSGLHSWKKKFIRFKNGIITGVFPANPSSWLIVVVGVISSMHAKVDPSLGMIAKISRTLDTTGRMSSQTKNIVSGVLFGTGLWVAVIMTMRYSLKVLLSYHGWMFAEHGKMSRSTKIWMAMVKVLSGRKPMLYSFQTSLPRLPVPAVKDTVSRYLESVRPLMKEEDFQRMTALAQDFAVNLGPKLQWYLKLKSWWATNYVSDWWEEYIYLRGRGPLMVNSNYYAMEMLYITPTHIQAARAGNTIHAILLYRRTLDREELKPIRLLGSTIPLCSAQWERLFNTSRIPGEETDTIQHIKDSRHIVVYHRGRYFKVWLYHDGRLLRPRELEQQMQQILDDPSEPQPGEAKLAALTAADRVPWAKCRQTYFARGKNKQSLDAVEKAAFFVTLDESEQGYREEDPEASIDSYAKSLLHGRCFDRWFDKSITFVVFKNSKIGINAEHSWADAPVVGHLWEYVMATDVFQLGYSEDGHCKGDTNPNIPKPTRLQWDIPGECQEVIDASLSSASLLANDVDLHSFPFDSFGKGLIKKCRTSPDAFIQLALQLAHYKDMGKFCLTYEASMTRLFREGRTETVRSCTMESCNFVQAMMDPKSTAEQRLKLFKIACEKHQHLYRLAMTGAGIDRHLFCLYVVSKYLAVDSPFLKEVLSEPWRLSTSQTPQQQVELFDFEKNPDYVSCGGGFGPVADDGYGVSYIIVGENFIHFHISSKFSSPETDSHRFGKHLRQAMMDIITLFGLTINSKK
In short: (§1)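 Performed on intact rat mitochondria: liver for L-CPT I, heart for M-CPT I. IC50 in µM calculated from the inhibition curve. Values are means of two determinations in triplicate, with variation between experiments under 8%.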

[2] = biological target: T2, Carnitine O-palmitoyltransferase 1, muscle isoform (Rattus norvegicus, UniProt Q63704); experiment: Inhibitory activity against rat heart mitochondrial carnitine palmitoyltransferase 1b using [14C]palmitoyl-CoA as radioligand; in short: as §1
T2 sequence (Q63704 whole entry): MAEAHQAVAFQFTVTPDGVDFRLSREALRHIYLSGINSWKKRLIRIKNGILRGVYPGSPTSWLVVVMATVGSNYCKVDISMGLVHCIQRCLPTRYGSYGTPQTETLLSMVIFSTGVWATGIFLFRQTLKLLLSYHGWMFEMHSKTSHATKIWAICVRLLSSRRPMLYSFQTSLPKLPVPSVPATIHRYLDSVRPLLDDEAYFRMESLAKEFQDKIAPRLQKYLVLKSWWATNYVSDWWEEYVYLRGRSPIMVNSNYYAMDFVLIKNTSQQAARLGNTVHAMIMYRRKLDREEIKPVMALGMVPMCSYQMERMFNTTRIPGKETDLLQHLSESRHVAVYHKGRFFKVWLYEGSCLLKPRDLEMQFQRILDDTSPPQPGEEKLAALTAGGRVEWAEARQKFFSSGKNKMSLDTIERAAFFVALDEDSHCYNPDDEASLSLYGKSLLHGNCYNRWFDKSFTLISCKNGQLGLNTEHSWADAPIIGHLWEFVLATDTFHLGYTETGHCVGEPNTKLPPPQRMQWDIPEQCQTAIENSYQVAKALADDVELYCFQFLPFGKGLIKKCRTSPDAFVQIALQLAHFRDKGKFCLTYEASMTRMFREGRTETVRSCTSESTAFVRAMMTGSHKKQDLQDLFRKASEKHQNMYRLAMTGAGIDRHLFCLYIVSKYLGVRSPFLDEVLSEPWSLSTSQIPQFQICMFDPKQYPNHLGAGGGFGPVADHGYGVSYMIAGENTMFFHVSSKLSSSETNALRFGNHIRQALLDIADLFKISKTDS

For `CCCCCCCCCCCCCCOC(CC(=O)[O-])C[N+](C)(C)C` (centres undefined), the IC50 [1] was 47 µM.
In the case of `CCCCCCCCCNS(=O)(=O)NC(CC(=O)[O-])C[N+](C)(C)C` (centres undefined), the IC50 [2] is reported as 3.8 µM and the IC50 [1] is reported as 2.3 µM.
With `CCCCCCCCCNC(=S)NC(CC(=O)[O-])C[N+](C)(C)C` (centres undefined) the IC50 [1] was 122 µM.
Molecule `CCCCCCCCCOC(=O)OC(CC(=O)O)C[N+](C)(C)C` (centres undefined) has an IC50 [1] greater than 300 µM.
With `CCCCCCCCCCCNS(=O)(=O)N[C@H](CC(=O)[O-])C[N+](C)(C)C` the IC50 [2] was 5.8 µM and the IC50 [1] was 0.8 µM.
`CCCCCCCCCNC(=O)OC(C[N+](C)(C)C)CP(=O)([O-])O` (centres undefined) was tested, and the IC50 [1] was greater than 300 µM.
In the case of `CCCCCCCCCCCCS(=O)(=O)N[C@H](CC(=O)[O-])C[N+](C)(C)C`, the IC50 [2] is reported as 3.4 µM and the IC50 [1] is reported as 0.7 µM.
For `CCCCCCCCCCCCCCNC(CC(=O)[O-])C[N+](C)(C)C` (centres undefined), the IC50 [1] was 230 µM.
In the case of `CCCCCCCCOC(CC(=O)[O-])C[N+](C)(C)C` (centres undefined), the IC50 [1] is reported as greater than 300 µM.
Work on `CCCCCCCCNC(CC(=O)[O-])C[N+](C)(C)C` (centres undefined) yielded an IC50 [1] greater than 300 µM.
With `CCCCCCCCCCS(=O)(=O)NC(CC(=O)[O-])C[N+](C)(C)C` (centres undefined) the IC50 [2] was 2.3 µM and the IC50 [1] was 1.6 µM.
Molecule `CCCCCCCCOC(=O)NC(CC(=O)[O-])C[N+](C)(C)C` (centres undefined) has an IC50 [2] of 211 µM and an IC50 [1] of 22.3 µM.
For `CCCCCCCCCCCNS(=O)(=O)N[C@@H](CC(=O)[O-])C[N+](C)(C)C`, the IC50 [2] was greater than 10 µM and the IC50 [1] was 6 µM.
`CCCCCCCCCCCCS(=O)(=O)N[C@@H](CC(=O)[O-])C[N+](C)(C)C` gave an IC50 [2] greater than 10 µM and an IC50 [1] of 6 µM.
Molecule `CCCCCCCCCCCCCCOC(Cc1nn[n-]n1)C[N+](C)(C)C` (centres undefined) has an IC50 [1] greater than 300 µM.
`CCCCCCCCCNC(=O)OC(C[n+]1ccccc1)CP(=O)(O)O` (centres undefined) was tested, and the IC50 [1] was greater than 300 µM.
Molecule `CCCCCCCCCCCCCCOC(=O)OC(CC(=O)[O-])C[N+]12CCC(CC1)CC2` (centres undefined) has an IC50 [1] greater than 300 µM.
Molecule `CCCCCCCCCCCCCCOC(=O)OC(C[N+]12CCC(CC1)CC2)CP(=O)([O-])O` (centres undefined) has an IC50 [1] greater than 300 µM.
Work on `CCCCCCCCCNC(=O)NC(CC(=O)[O-])C[N+](C)(C)C` (centres undefined) yielded an IC50 [2] of 83.2 µM and an IC50 [1] of 19.5 µM.
Molecule `CCCCCCCCCNC(=O)OC(CC(=O)[O-])C[N+](C)(C)C` (centres undefined) has an IC50 [1] greater than 300 µM.
In the case of `CCCCCCCCCNC(=O)OC(CC(=O)[O-])C[P+](C)(C)C` (centres undefined), the IC50 [1] is reported as greater than 300 µM.
